The list is not random: actives were taken first. Their share in the collection is about 2%.
p47phox inh = p47phox/p22phox peptide binding inhibitors, primary screen, biochemical, uHTS, NADPH oxidase regulatory subunit; Neutrophil cytosol factor 1 (Homo sapiens), P14598; fluorescence polarization, 2 h; inhibition, % at 24.7 µM; hit rate 0.53% among 220,000;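 note: 0% = p47phox with labelled peptide and 100% = labelled peptide alone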
eIF4E-4G inh = eIF4E–eIF4G protein interaction inhibitors, primary screen, biochemical, uHTS, TR-FRET, eIF4GI fragment; Eukaryotic translation initiation factor 4E (Mus musculus) + Eukaryotic translation …; TR-FRET eIF4E-eIF4GI(517-606) binding, 2 h; inhibition, % at 21.7 µM; hit rate 0.37% among 220,000;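 note: 0% = full FRET control wells and 100% = background wells lacking eIF4GI fragment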
Diaph act CS = compounds boosting diaphorase resazurin reduction – biochemical, uHTS, resorufin fluorescence, counter-screen for diaphorase-coupled primary assays, primary screen. hit rate 0.005% among 190,000. Diaphorase/resazurin coupled assay, 16 min; active compounds read high; 1 = vehicle wells, 0 = NADH-free wells. activation factor at 20 µM. AID 1229, 2008;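 active = diaphorase activity raised at least twofold by the compound at 20 µM; inactive = activation factor below 2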
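test system = bacterial diaphorase enzyme (C. kluyveri) | quantity = enzyme 0.07 U/mL final | reagent = NADH substrate 0.114 mM plus resazurin dye 0.1 mM, final | incubation = 16 min enzyme reaction, ambient temperature | buffer or medium = HEPES pH 7.4 buffer with MgCl2 and Tween 20 | signal = fluorescence of resorufin, 544 nm excitation, 590 nm emission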
14-3-3 Bad PPI = inhibitors of 14-3-3 zeta/Bad binding, primary screen, biochemical, TR-FRET, bovine 14-3-3 zeta | hit rate 0.71% among 220,000 | TR-FRET 14-3-3zeta/Dy647-pBad peptide displacement, 1 h | 14-3-3 protein zeta/delta (Bos taurus), P63103 | inhibition, % at 21.7 µM;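 active = inhibition above about 70%, limit read from the data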;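 note: 0% = full 14-3-3 plus peptide FRET controls and 100% = background without 14-3-3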
Hck Nef HTS = inhibitors of Nef-activated human Hck kinase, primary screen, biochemical, Z-Lyte FRET, 384-well, Hck-YEEI; inhibition, % at 20 µM; hit rate 0.68% among 220,000; Recombinant Hck-YEEI plus Nef, Z-Lyte FRET kinase assay; Tyrosine-protein kinase HCK (Homo sapiens), P08631;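 active = Hck-Nef kinase inhibition above about 50%, limit read from the data; inactive = inhibition below that limit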;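 note: 0% = DMSO with Hck plus Nef and 100% = Hck alone without Nef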
Target sequence (P08631 whole entry, looked up): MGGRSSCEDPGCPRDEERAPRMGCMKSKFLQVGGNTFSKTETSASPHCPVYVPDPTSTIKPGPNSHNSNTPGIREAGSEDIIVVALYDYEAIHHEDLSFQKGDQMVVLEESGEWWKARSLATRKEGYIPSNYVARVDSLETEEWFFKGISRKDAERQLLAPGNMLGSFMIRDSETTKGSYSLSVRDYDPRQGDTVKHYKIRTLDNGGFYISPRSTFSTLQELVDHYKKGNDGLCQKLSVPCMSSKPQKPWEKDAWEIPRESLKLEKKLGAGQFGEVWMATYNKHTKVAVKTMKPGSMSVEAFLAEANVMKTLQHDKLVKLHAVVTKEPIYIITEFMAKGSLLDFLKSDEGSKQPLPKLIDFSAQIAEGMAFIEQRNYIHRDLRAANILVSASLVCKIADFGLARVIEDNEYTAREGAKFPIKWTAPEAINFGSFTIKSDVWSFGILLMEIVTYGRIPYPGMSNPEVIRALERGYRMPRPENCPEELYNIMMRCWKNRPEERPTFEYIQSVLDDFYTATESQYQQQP
Hck-Nef confirm = retest of Hck:Nef kinase inhibitor hits, confirmation, biochemical, Z-Lyte FRET, 384-well, p-Tyr peptide counterscreen. shares compounds with Hck Nef HTS. Recombinant Hck-YEEI:Nef, Z-Lyte FRET kinase assay. calls only at 10 µM. hit rate 28% among 1,300;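 active = average inhibition of at least 50%, with Z-scores no higher than 3 in both the phospho-tyrosine peptide and fluorescence counterscreens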
Starred values were filed as active, the others as inactive; i = inactive; . = no result shown; + = active, no number.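 Rule for the calls, unless noted: active = inhibition above about 30% (limit read from the data); inactive = the rest.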

SMILES	p47phox inh	eIF4E-4G inh	Diaph act CS	14-3-3 Bad PPI	Hck Nef HTS	Hck-Nef confirm
COc1ccc(/C=N/NC(=O)c2cc(C(C)(C)C)[nH]n2)cc1COc1ccc(F)cc1F	5.1	-3.2	1	-4.1	58.2*	i
C/C(=N\S(=O)(=O)c1ccc(C)cc1)N(C)C	2.4	-6.4	.	11.3	7.3	.
CNc1nc(CCN2C(=O)c3ccccc3C2=O)cs1	-8.8	4.6	1.1	-8.4	0.8	.
Cc1cccc(CN2CCN(c3nc4nonc4nc3NC3CC3)CC2=O)c1	-8.4	1.9	0.9	-19.1	-1.8	.
Cc1ccc(S(=O)(=O)Nc2ccc(N(C)C)cc2)cc1	5.9	11.9	0.9	5.9	84.7*	i
CNc1nc(-c2ccccc2)cc(C)c1S(C)(=O)=O	-5.0	3.2	1	-7.9	18.5	.
Cc1ccc(-n2c(=O)c(C#N)cc3c(=O)n4ccccc4nc32)cc1	-4.5	-0.8	0.8	1.4	93.9*	.
C=CCC1(Cl)C(=O)C(Cl)=C(N2CCN(C)CC2)C1(OC)OC (configuration not stated)	-12.2	-3.2	.	-1.1	21.2	.
Cn1cc(/C=N/NC(=O)c2cccc([N+](=O)[O-])c2)c2ccccc21	7.2	1.3	1	8.1	5.2	.
Cc1cc(C)c2c(N)c(C(=O)N/N=C/c3cccnc3)sc2n1	-12.0	2.8	.	-2.6	72.8*	i
O=C(/C=C/C=C/c1ccccc1)c1ccco1	-15.8	4.4	.	2.6	24.0	.
O=c1oc2c(CN3CCCCC3)c(O)ccc2c2c1CCCC2	-2.2	5.1	0.8	-1.6	37.2	.
COc1ccc2[nH]c3c(=O)n(/N=C/c4ccc(OC)c(CN5CCCC5)c4)c(C)nc3c2c1	5.0	5.2	.	22.0	-8.8	.
Cc1noc(C)c1S(=O)(=O)Nc1ccc(C(=O)NC2CCCCC2C)cc1 (configuration not stated)	2.3	0.6	0.9	85.1*	-0.2	.
O=C(CN1C(=O)/C(=C\C=C\c2ccccc2)SC1=S)Nc1ccc(F)cc1	-17.8	-0.2	0.9	5.6	4.2	.
O=C1C=C(c2ccccc2)OC2(CCCC2)O1	-5.8	-3.1	1	6.9	-0.3	.
O=C(Nc1ccc(NC(=O)c2sc3ccccc3c2Cl)cc1Cl)c1ccco1	28.5	-20.1	0.9	23.9	78.2*	i
O=C(N/N=C/c1ccncc1)c1ccc(NC(=O)c2cccc(Cl)c2)cc1	-3.8	-1.3	1.1	-3.0	-5.8	.
O=C(CCS(=O)(=O)c1ccc(Br)cc1)Nc1cc(F)ccc1F	-8.9	16.6	0.8	-7.4	8.8	.
Cc1noc(C)c1S(=O)(=O)Nc1ccc(C(=O)NC2CCCCCC2)cc1	2.9	4.3	0.9	8.8	0.3	.
COc1nc(Nc2nc3ccccc3c(=O)[nH]2)nc2ccc(C)cc12	31.1*	-36.7	.	48.1	74.8*	i
CC(/C=N/n1c(COc2ccccc2)n[nH]c1=S)=C\c1ccco1	-7.2	2.3	.	-5.5	50.0*	i
COc1ccc(OCCSc2nc(-c3ccccc3)cc(=O)[nH]2)cc1	1.1	-4.1	0.9	5.0	28.8	.
O=C(Nc1ccc(Nc2ccncc2)cc1)c1ccc([N+](=O)[O-])cc1	1.7	2.9	.	-7.9	24.0	.
O=C(c1c[nH]c(C(=O)C(Cl)(Cl)Cl)c1)c1ccccc1Br	-7.6	9.2	0.7	3.9	79.3*	i
SMILES	p47phox inh	eIF4E-4G inh	Diaph act CS	14-3-3 Bad PPI	Hck Nef HTS	Hck-Nef confirm
CC(Sc1ccsc1[N+](=O)[O-])C(=O)NCc1ccco1 (configuration not stated)	-12.7	-0.8	0.9	-5.2	10.6	.
Nc1c(Cl)ncnc1N/N=C/c1ccc(O)cc1	-20.3	-2.3	.	4.7	52.5*	i
CC1=NNC(=O)/C1=C\c1cn(-c2ccccc2)nc1-c1ccc(Cl)cc1	-12.8	2.6	0.9	-14.9	59.9*	+
Cc1cc(C)cc(Nc2nc3ccccc3c(=O)[nH]2)c1	0.8	-0.5	0.9	-10.2	23.2	.
COc1ccc(NC(=O)COC(=O)c2ccc(S(=O)(=O)N(C)c3ccccc3OC)cc2)c(OC)c1	3.0	-0.1	1	-1.3	15.3	.
Cn1c(=O)c(=O)n(C)c2cc(S(=O)(=O)N3CCCC3C(=O)NCc3cccs3)ccc21 (configuration not stated)	-8.5	-1.8	.	2.2	-0.5	.
Cc1ccc(/C=C2\SC(=S)N(/N=C/c3cc([N+](=O)[O-])ccc3O)C2=O)o1	-10.1	15.4	0.4	-11.6	141.6*	+
O=C(C1CCC(CNS(=O)(=O)c2cccc3nsnc23)CC1)N1CCN(c2ccccn2)CC1 (configuration not stated)	-4.5	2.3	0.9	-4.5	23.3	.
CCCCc1cc(=O)oc2c(CN3CCCC3)c(O)ccc12	.	.	1	.	96.7*	i
COc1cc(OC)cc(C(=O)Nc2ccc(S(=O)(=O)Nc3nc(C)cc(C)n3)cc2)c1	6.4	3.1	1	-10.2	15.7	.
Cc1ccc(CNC(=O)c2ccc(-n3cccc3)cc2)cc1	-23.5	38.4*	0.9	31.1	14.4	.
Cc1ccc(NC(=O)c2cc(-c3ccco3)nc3ccccc23)cc1S(=O)(=O)N1CCOCC1	-4.4	9.5	0.7	-11.1	69.3*	+
C/C(N)=C(/C#N)C(=O)CSc1nc2ccccc2c(=O)n1Cc1ccc(C)cc1	-48.4	-0.6	0.9	29.3	55.4*	i
Cc1cc(C(=O)N/N=C2\CC(=O)c3ccccc32)c(C)n1-c1ccc(F)cc1	-8.3	-1.2	.	-2.1	53.2*	i
CCCN1CCC(=NNc2ccc(C(=O)O)cc2)CC1	-6.7	-6.0	1.1	-8.5	6.0	.
COc1ccc(C2=CC3=C(Br)C(=O)C(C)(OC(=O)c4ccc(Cl)nc4)C(=O)C3=CO2)cc1 (configuration not stated)	-6.1	9.9	.	15.3	94.0*	+
Cc1ccc(C2N(c3ccc(Cl)cc3)C(=O)N3CCCN23)cc1 (configuration not stated)	1.1	9.6	.	-2.4	-3.3	.

Screening results (PubChem)
